# Assay results: article PMC6639057 (Investigational new drugs, 2018)
# Marks after values point to notes of the source that are not given here.
# Key:
# [1] = system: castration-resistant and taxane- or cisplatin/etoposide-resistant prostate cancer; experiment: Tumor response, dose-expansion CRPC cohort; assay type: in vivo, human
# [2] = system: cell lines from a variety of tumor types including several that were resistant to paclitaxel; conditions: preclinical; cited from earlier work
# [3] = system: advanced solid tumors; experiment: Tumor response, dose-escalation cohorts; assay type: in vivo, human; conditions: for Best overall response: Complete response / Best overall response: Partial response / Best overall response: Progressive disease / Best overall response: Stable disease / Best overall response: Unable to evaluate: Central read, RECIST 1.1
# In short: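 Adults with refractory advanced solid tumours took the drug orally once each morning on days 1–4 of 14-day cycles, fasting from 2 h predose (water only) until 1 h postdose. Doses were 1–30 mg (and 25 mg) without G-CSF, or 30–50 mg with subcutaneous G-CSF (300 or 480 µg daily). Scans were read centrally by RECIST 1.1 and locally by RECIST 1.0, with GCIG criteria for ovarian tumours.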
# [4] = Central read, RECIST 1.1, expansion 40 mg + G-CSF, CRPC (n = 12)
# [5] = Local read, RECIST 1.0, expansion 40 mg + G-CSF, CRPC (n = 12)
# [6] = escalation 30 mg + G-CSF (n = 6)
# [7] = escalation 35 mg + G-CSF (n = 3)
# [8] = escalation 40 mg + G-CSF (n = 11)
# [9] = escalation 50 mg + G-CSF (n = 4)
# [10] = escalation 1, 2, 4, 8 mg (n = 4)
smiles,measurement,setting,value
Cc1csc(-c2nnc(Nc3ccc(Oc4ncccc4-c4ccnc(N)n4)cc3)c3ccccc23)c1 [AMG 900],"Progression-free survival, median (80% CI)","[1]; Central read, RECIST 1.1, Kaplan-Meier, expansion 40 mg + G-CSF, CRPC (n = 12)",32.4 (15.7–39.6) weeks
same,Best overall response: Complete response,[1]; [4],0 Patients (%)
same,Best overall response: Not evaluable (postbaseline scan not readable),[1]; [4],2 (17) Patients (%)
same,Best overall response: Partial response,[1]; [4],0 Patients (%)
same,Best overall response: Progressive disease,[1]; [4],1 (8) Patients (%)
same,Best overall response: Stable disease,[1]; [4],9 (75) Patients (%)
same,Best overall response: Complete response,[1]; [5],0 Patients (%)
same,Best overall response: Not evaluable (postbaseline scan not readable),[1]; [5],1 (8) Patients (%)
same,Best overall response: Partial response,[1]; [5],0 Patients (%)
same,Best overall response: Progressive disease,[1]; [5],3 (25) Patients (%)
same,Best overall response: Stable disease,[1]; [5],8 (67) Patients (%)
same,Objective responses,"[1]; RECIST 1.1, CRPC",No objective responses
same,Proliferation of tumor cell lines,[2],inhibited the proliferation
same,"Duration of stable disease, one patient with medullary thyroid cancer",[3]; 24 mg,> 3.5 years
same,"Tumor response, one patient with clear-cell endometrial cancer",[3]; 30 mg + G-CSF,partial response per RECIST 1.0 (local read) that was not confirmed per RECIST 1.1 (central read)
same,"Tumor response, one patient with ovarian cancer","[3]; 30 mg, RECIST 1.1 and GCIG criteria (central read)",partial response
same,Best overall response: Complete response,[3]; escalation 16 mg (n = 3),0 Patients (%)
same,Best overall response: Partial response,[3]; escalation 16 mg (n = 3),0 Patients (%)
same,Best overall response: Progressive disease,[3]; escalation 16 mg (n = 3),0 Patients (%)
same,Best overall response: Stable disease,[3]; escalation 16 mg (n = 3),2 (67) Patients (%)
same,Best overall response: Unable to evaluate,[3]; escalation 16 mg (n = 3),1 (33) Patients (%)
same,Best overall response: Complete response,[3]; escalation 24 mg (n = 6),0 Patients (%)
same,Best overall response: Partial response,[3]; escalation 24 mg (n = 6),0 Patients (%)
same,Best overall response: Progressive disease,[3]; escalation 24 mg (n = 6),1 (17) Patients (%)
same,Best overall response: Stable disease,[3]; escalation 24 mg (n = 6),5 (83) Patients (%)
same,Best overall response: Unable to evaluate,[3]; escalation 24 mg (n = 6),0 Patients (%)
same,Best overall response: Complete response,[3]; escalation 25 mg (n = 7),0 Patients (%)
same,Best overall response: Partial response,[3]; escalation 25 mg (n = 7),0 Patients (%)
same,Best overall response: Progressive disease,[3]; escalation 25 mg (n = 7),1 (14) Patients (%)
same,Best overall response: Stable disease,[3]; escalation 25 mg (n = 7),4 (57) Patients (%)
same,Best overall response: Unable to evaluate,[3]; escalation 25 mg (n = 7),2 (29) Patients (%)
same,Best overall response: Complete response,[3]; escalation 30 mg (n = 6),0 Patients (%)
same,Best overall response: Progressive disease,[3]; escalation 30 mg (n = 6),1 (17) Patients (%)
same,Best overall response: Stable disease,[3]; escalation 30 mg (n = 6),3 (50) Patients (%)
same,Best overall response: Unable to evaluate,[3]; escalation 30 mg (n = 6),1 (17) Patients (%)
same,Best overall response: Partial response,"[3]; escalation 30 mg (n = 6), patient also had a response by GCIG CA 125 criteria",1 (17)^b Patients (%)
same,Best overall response: Complete response,[3]; [6],0 Patients (%)
same,Best overall response: Partial response,[3]; [6],0 Patients (%)
same,Best overall response: Progressive disease,[3]; [6],3 (50) Patients (%)
same,Best overall response: Stable disease,[3]; [6],3 (50) Patients (%)
same,Best overall response: Unable to evaluate,[3]; [6],0 Patients (%)
same,Best overall response: Complete response,[3]; [7],0 Patients (%)
same,Best overall response: Partial response,[3]; [7],0 Patients (%)
same,Best overall response: Progressive disease,[3]; [7],2 (67) Patients (%)
same,Best overall response: Stable disease,[3]; [7],1 (33) Patients (%)
same,Best overall response: Unable to evaluate,[3]; [7],0 Patients (%)
same,Best overall response: Complete response,[3]; [8],0 Patients (%)
same,Best overall response: Partial response,[3]; [8],0 Patients (%)
same,Best overall response: Progressive disease,[3]; [8],2 (18) Patients (%)
same,Best overall response: Stable disease,[3]; [8],7 (64) Patients (%)
same,Best overall response: Unable to evaluate,[3]; [8],2 (18) Patients (%)
same,Best overall response: Complete response,[3]; [9],0 Patients (%)
same,Best overall response: Partial response,[3]; [9],0 Patients (%)
same,Best overall response: Progressive disease,[3]; [9],0 Patients (%)
same,Best overall response: Stable disease,[3]; [9],2 (50) Patients (%)
same,Best overall response: Unable to evaluate,[3]; [9],2 (50) Patients (%)
same,Best overall response: Complete response,[3]; [10],0 Patients (%)
same,Best overall response: Partial response,[3]; [10],0 Patients (%)
same,Best overall response: Progressive disease,[3]; [10],2 (50) Patients (%)
same,Best overall response: Stable disease,[3]; [10],2 (50) Patients (%)
same,Best overall response: Unable to evaluate,[3]; [10],0 Patients (%)
